From ChEMBL document CHEMBL4190276, “Design, synthesis and evaluation of coumarin-pargyline hybrids as novel dual inhibitors of monoamine oxidases and amyloid-β aggregation for the treatment of Alzheimer's disease” (Eur J Med Chem, 2017)

Key:
[1] = Permeability of the compound in PBS/EtOH at […] after 16 hrs by PAMPA; assay type: ADME; settings: read-out: Peff
Homo sapiens = organism: Homo sapiens; assay: Selectivity index, ratio of IC50 for recombinant human MAO-A to IC50 for recombinant human MAO-B
Procedure, shortened: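 Commercial human MAO-A (1.1 μg protein) and MAO-B (7.5 μg protein) adjusted to equal velocity (165 pmol p-tyramine/min). Compounds from 10 mM DMSO stock diluted in 0.05 M potassium phosphate, pH 7.4. Preincubated with enzyme 15 min at 37 °C in the dark; 200 μM Amplex Red, 2 U/mL HRP, 2 mM p-tyramine added for 20 min at 37 °C.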

[2] = molecular target: T1, Amine oxidase [flavin-containing] A (Homo sapiens, UniProt P21397); assay: Inhibition of recombinant human MAO-A using p-tyramine as substrate preincubated for 15 mins followed by substrate addition measured after 20 mins by amplex red reagent based fluorescence assay
T1 sequence (P21397 whole entry): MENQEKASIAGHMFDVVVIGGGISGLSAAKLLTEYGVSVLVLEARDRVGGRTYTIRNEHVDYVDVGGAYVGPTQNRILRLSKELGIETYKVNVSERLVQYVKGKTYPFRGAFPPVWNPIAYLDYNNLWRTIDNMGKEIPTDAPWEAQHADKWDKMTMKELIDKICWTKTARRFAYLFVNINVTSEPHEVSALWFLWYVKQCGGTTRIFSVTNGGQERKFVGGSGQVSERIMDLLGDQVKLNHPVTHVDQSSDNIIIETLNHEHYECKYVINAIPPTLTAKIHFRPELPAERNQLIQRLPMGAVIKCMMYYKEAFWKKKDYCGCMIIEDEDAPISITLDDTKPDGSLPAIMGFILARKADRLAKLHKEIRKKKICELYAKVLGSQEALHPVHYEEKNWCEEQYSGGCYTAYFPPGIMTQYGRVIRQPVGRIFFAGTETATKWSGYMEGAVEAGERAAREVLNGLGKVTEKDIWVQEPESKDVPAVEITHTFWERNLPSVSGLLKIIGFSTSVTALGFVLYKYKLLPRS

[3] = molecular target: T2, Amine oxidase [flavin-containing] B (Homo sapiens, UniProt P27338); assay: Inhibition of recombinant human MAO-B using p-tyramine as substrate preincubated for 15 mins followed by substrate addition measured after 20 mins by amplex red reagent based fluorescence assay
T2 sequence (P27338 whole entry): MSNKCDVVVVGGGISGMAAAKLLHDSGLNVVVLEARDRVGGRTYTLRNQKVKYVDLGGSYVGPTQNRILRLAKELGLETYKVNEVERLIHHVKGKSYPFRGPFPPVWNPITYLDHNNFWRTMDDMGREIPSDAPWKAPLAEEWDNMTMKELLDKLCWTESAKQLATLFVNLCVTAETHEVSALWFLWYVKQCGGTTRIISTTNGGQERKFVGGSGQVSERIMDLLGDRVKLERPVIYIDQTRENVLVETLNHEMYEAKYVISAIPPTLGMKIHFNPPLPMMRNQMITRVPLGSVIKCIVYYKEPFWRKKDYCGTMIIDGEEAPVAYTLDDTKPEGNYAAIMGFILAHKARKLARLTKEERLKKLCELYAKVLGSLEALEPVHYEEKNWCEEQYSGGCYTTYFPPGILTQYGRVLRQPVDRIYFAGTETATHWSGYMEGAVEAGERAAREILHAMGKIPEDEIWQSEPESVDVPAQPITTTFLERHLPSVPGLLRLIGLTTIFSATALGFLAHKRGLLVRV

[4] = molecular target: Amyloid-beta precursor protein (Homo sapiens) (UniProt P05067); assay: Inhibition of self-induced Amyloid beta (1 to 42) (unknown origin) aggregation at 25 uM after 48 hrs by thioflavin T-based fluorometric assay relative to control
Chain of Amyloid-beta precursor protein (Homo sapiens) (P05067 whole entry): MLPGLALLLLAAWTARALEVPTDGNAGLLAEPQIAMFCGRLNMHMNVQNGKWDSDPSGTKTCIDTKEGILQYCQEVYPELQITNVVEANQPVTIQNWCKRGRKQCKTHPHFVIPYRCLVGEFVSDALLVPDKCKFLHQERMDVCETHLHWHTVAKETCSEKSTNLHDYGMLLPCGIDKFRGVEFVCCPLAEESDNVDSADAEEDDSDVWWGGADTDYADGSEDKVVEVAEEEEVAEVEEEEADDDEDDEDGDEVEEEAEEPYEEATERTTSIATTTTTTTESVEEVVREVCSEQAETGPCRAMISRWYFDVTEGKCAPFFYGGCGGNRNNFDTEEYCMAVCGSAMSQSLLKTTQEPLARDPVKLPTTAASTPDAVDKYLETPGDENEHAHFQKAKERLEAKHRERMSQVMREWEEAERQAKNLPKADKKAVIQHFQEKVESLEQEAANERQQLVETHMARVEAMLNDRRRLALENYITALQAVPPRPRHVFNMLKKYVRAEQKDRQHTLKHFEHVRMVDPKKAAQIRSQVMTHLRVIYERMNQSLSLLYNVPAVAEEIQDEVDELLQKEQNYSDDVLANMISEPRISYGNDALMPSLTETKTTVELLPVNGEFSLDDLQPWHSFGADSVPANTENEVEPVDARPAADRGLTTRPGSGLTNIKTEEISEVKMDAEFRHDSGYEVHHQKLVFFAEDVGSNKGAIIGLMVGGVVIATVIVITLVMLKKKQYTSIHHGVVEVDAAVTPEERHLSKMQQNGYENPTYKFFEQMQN
Procedure, shortened: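 Aβ1-42 stock (2000 μM in 1% ammonium hydroxide) diluted in 50 mM phosphate pH 7.4. Peptide (final 25 μM) incubated with or without compound (25 μM) at 37 °C for 48 h. Then diluted in 50 mM glycine-NaOH pH 8.0 containing 5 μM thioflavin T, read after 5 min (ex 446/em 490 nm). Inhibition = (1 − IFi/IFc) × 100 after blank subtraction. Mean ± SD of three independent experiments.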

PC-12 = assay: Cytotoxicity against rat PC12 cells assessed as reduction in cell viability up to 100 uM after 24 hrs by MTT assay; assay type: cell-based; settings: pc-12, 24 h
Procedure, shortened: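 PC12 cells grown at 37 °C, 5% CO2 in DMEM with 10% bovine calf serum and penicillin/streptomycin; seeded 10,000 cells/well, switched to serum-free medium, then exposed to compound (0–100 μM) for 24 h. MTT added for 4 h at 37 °C, formazan dissolved in DMSO, absorbance read at 570 nm (reference 630 nm). Mean ± SD of three independent experiments.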

Mus musculus [5] = assay: Acute toxicity in Kunming mouse assessed as abnormal change in water consumption at 2.4 mmol/kg, po administered as single dose via gavage measured continuously for first 4 hrs, intermittently for next 24 hrs and occasionally thereafter for 14 days; assay type: organism-based; settings: in vivo
Procedure, shortened: (§1)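 Male KM mice (22 days old, 18–20 g), 15 in total, randomly split into 3 groups of 5. Kept on a 12 h light/dark cycle at 20-22 °C and 60-70% humidity, fasted overnight with free water. Single oral dose of 2.4 mmol/kg suspended in 0.5% CMC-Na. Mortality, behaviour, water and food intake, and body weight followed over 14 days.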

Mus musculus [6] = assay: Acute toxicity in Kunming mouse assessed as mortality at 2.4 mmol/kg, po administered as single dose via gavage measured continuously for first 4 hrs, intermittently for next 24 hrs and occasionally thereafter for 14 days; assay type: organism-based; settings: in vivo; procedure, shortened: as §1
Mus musculus [7] = assay: Hepatotoxicity in Kunming mouse at 2.4 mmol/kg, po administered as single dose via gavage measured continuously for first 4 hrs, intermittently for next 24 hrs and occasionally thereafter for 14 days by […]; assay type: toxicity, organism-based; settings: in vivo
Procedure, shortened: (§2)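 Male KM mice (18–20 g) received a single oral 2.4 mmol/kg dose in 0.5% CMC-Na suspension after an overnight fast. All animals were sacrificed on day 14 after dosing, and heart, liver and kidneys were examined macroscopically for damage.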

[8] = molecular target: T2, Amine oxidase [flavin-containing] B; assay: Irreversible inhibition of recombinant human MAO-B at 30 nM using p-tyramine as substrate preincubated for 15 to 60 mins followed by substrate addition and subsequent two-fold enzyme dilution measured after 15 mins by amplex red reagent based fluorescence assay; settings: 0.25 h, 0.03 µM
Mus musculus [9] = assay: Cardiotoxicity in Kunming mouse at 2.4 mmol/kg, po administered as single dose via gavage measured continuously for first 4 hrs, intermittently for next 24 hrs and occasionally thereafter for 14 days by […]; assay type: toxicity, organism-based; settings: in vivo; procedure, shortened: as §2
Mus musculus [10] = assay: Nephrotoxicity in Kunming mouse at 2.4 mmol/kg, po administered as single dose via gavage measured continuously for first 4 hrs, intermittently for next 24 hrs and occasionally thereafter for 14 days […]; assay type: toxicity, organism-based; settings: in vivo; procedure, shortened: as §2
Mus musculus [11] = assay: Acute toxicity in Kunming mouse assessed as effect on serum ALT level at 2.4 mmol/kg, po administered as single dose via gavage measured continuously for first 4 hrs, intermittently for next 24 hrs and occasionally thereafter for 14 days; assay type: organism-based; settings: in vivo
Procedure, shortened: (§3)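 Male KM mice (18–20 g), fasted overnight, given one oral 2.4 mmol/kg dose suspended in 0.5% CMC-Na. On day 14, orbital blood was collected before decapitation and serum AST and ALT activities measured against a control group. Mean ± SD of three independent experiments.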

Mus musculus [12] = assay: Acute toxicity in Kunming mouse assessed as abnormal change in food consumption at 2.4 mmol/kg, po administered as single dose via gavage measured continuously for first 4 hrs, intermittently for next 24 hrs and occasionally thereafter for 14 days; assay type: organism-based; settings: in vivo; procedure, shortened: as §1
Mus musculus [13] = assay: Acute toxicity in Kunming mouse assessed as effect on serum AST level at 2.4 mmol/kg, po administered as single dose via gavage measured continuously for first 4 hrs, intermittently for next 24 hrs and occasionally thereafter for 14 days; assay type: organism-based; settings: in vivo; procedure, shortened: as §3
Mus musculus [14] = assay: Acute toxicity in Kunming mouse assessed as abnormal change in body weight at 2.4 mmol/kg, po administered as single dose via gavage measured continuously for first 4 hrs, intermittently for next 24 hrs and occasionally thereafter for 14 days; assay type: organism-based; settings: in vivo; procedure, shortened: as §1

Row | Ratio IC50 (Homo sapiens) | IC50 [2] [µM] | IC50 [3] [µM] | Structure (SMILES) | also measured
1 |  |  |  | C[C@]12CC[C@@H]3c4ccc(O)cc4CC[C@H]3[C@@H]1CC[C@@H]2O [ESTRADIOL] | Papp at 16 h [1]: 8 ×10⁻⁶ cm/s
2 | 10.3 | 72.1 | 7.01 | C#CCN(CCOc1ccc2ccc(=O)oc2c1)Cc1cccc(OC)c1 | 
3 | 34 | 36.9 | 1.08 | C#CCN(C)CCCOc1ccc2ccc(=O)oc2c1 | inhibition [4]: 59.3%
4 | 4.24 | 40.8 | 9.62 | C#CCN(CCOc1ccc2ccc(=O)oc2c1)Cc1ccc(F)c(F)c1 | 
5 |  |  |  | CCn1cc(C(=O)O)c(=O)c2cc(F)c(N3CCNC(C)C3)c(F)c21 (configuration not stated) [LOMEFLOXACIN] | Papp at 16 h [1]: 1.05 ×10⁻⁶ cm/s
6 | 10 | 56.4 | 5.64 | C#CCN(CCOc1ccc2ccc(=O)oc2c1)Cc1ccc(C)cc1 | 
7 | 4.94 | 22.7 | 4.59 | C#CCN(CCCOc1ccc2ccc(=O)oc2c1)Cc1cccc(OC)c1 | 
8 | 44.6 | 69.1 | 1.55 | C#CCN(CCCCOc1ccc2ccc(=O)oc2c1)Cc1cccc(F)c1 | 
9 | 39.4 | 93.2 | 2.37 | C#CCN(CCCCOc1ccc2ccc(=O)oc2c1)Cc1ccc(F)c(F)c1 | inhibition [4]: 30.6%
10 | 10.1 | 49.2 | 4.86 | C#CCN(CCCOc1ccc2ccc(=O)oc2c1)Cc1ccc(F)c(F)c1 | 
11 | 33.6 | 78.6 | 2.34 | C#CCN(CCCCOc1ccc2ccc(=O)oc2c1)Cc1cccc(OC)c1 | inhibition [4]: 38.2%
12 | 10.1 | 70 | 6.96 | C#CCN(CCOc1ccc2ccc(=O)oc2c1)Cc1ccc(C(C)C)cc1 | 
13 | 10.1 | 35.4 | 3.5 | C#CCN(CCCCOc1ccc2ccc(=O)oc2c1)Cc1ccc(C(C)C)cc1 | 
14 | 48.2 | 54.5 | 1.13 | C#CCN(CCCCOc1ccc2ccc(=O)oc2c1)Cc1ccc(OC)cc1 | inhibition [4]: 49.1%
15 | 15.7 | 55 | 3.51 | C#CCN(CCOc1ccc2ccc(=O)oc2c1)Cc1ccc(OC)cc1 | 
16 |  |  |  | C#CCN(C)Cc1ccccc1 [PARGYLINE] | Activity (Mus musculus [5]): Non-Toxic; Activity (Mus musculus [6]): Non-Toxic; Activity (Mus musculus [7]): Non-Toxic; Activity (Mus musculus [9]): Non-Toxic; Activity (Mus musculus [10]): Non-Toxic; Activity (Mus musculus [11]): Non-Toxic; Activity (Mus musculus [12]): Non-Toxic; Activity (Mus musculus [13]): Non-Toxic; Activity (Mus musculus [14]): Non-Toxic
17 | 63.4 | 69.9 | 1.1 | C#CCN(C)CCOc1ccc2ccc(=O)oc2c1 | inhibition [4]: 36.4%
18 | 9.64 | 53.3 | 5.53 | C#CCN(CCOc1ccc2ccc(=O)oc2c1)Cc1cccc(F)c1 | 
19 | 15.8 | 116 | 7.38 | C#CCN(CCCOc1ccc2ccc(=O)oc2c1)Cc1ccc(C)cc1 | 
20 | 9.87 | 60 | 6.08 | C#CCN(CCCOc1ccc2ccc(=O)oc2c1)Cc1ccc(OC)cc1 | 
21 | 6.59 | 29.3 | 4.44 | C#CCN(CCCOc1ccc2ccc(=O)oc2c1)Cc1cccc(F)c1 | 
22 | 91.4 | 89.3 | 0.978 | C#CCN(CCCCOc1ccc2ccc(=O)oc2c1)Cc1ccccc1 | 
23 | 56.4 | 94.5 | 1.68 | C#CCN(CCCCOc1ccc2ccc(=O)oc2c1)Cc1ccc(C)cc1 | inhibition [4]: 50%
24 | 10.8 | 89.5 | 8.3 | C#CCN(CCOc1ccc2ccc(=O)oc2c1)Cc1ccccc1 | 
25 | 10.3 | 38.6 | 3.74 | C#CCN(CCCOc1ccc2ccc(=O)oc2c1)Cc1ccccc1 | 
26 | 10.2 | 77.4 | 7.58 | C#CCN(CCCOc1ccc2ccc(=O)oc2c1)Cc1ccc(C(C)C)cc1 | 

Row | Structure (SMILES) | Ratio IC50 (Homo sapiens) | IC50 [2] [µM] | IC50 [3] [µM] | also measured
27 | C#CCN(C)CCCCOc1ccc2ccc(=O)oc2c1 | 121 | 3.28 | 0.027 | Papp at 16 h [1]: 8.92 ×10⁻⁶ cm/s; Activity (PC-12): Non-Toxic; Activity (Mus musculus [5]): Non-Toxic; Activity (Mus musculus [6]): Non-Toxic; Activity (Mus musculus [7]): Non-Toxic; inhibition (INH) [8]: Active; Activity (Mus musculus [9]): Non-Toxic; inhibition [4]: 54%; Activity (Mus musculus [10]): Non-Toxic; Activity (Mus musculus [11]): Non-Toxic; Activity (Mus musculus [12]): Non-Toxic; Activity (Mus musculus [13]): Non-Toxic; Activity (Mus musculus [14]): Non-Toxic
